In ChEMBL document CHEMBL4715780, “Biological evaluation of tetracationic compounds based on two 1,4-diazabicyclo[2.2.2]octane moieties connected by different linkers” (Bioorg Med Chem, 2016):

Legend:
Proteus vulgaris [1] = experiment: Antibacterial activity against Proteus vulgaris ATCC 6380 assessed as concentration required to inhibit visible growth by CLSI protocol based serial microdilution method; format: functional
Pseudomonas aeruginosa [2] = experiment: Antibacterial activity against Pseudomonas aeruginosa ATCC 9027 assessed as concentration required to inhibit visible growth by CLSI protocol based serial microdilution method; format: functional
[3] = Selectivity index, ratio of CC50 for HEK293T cells assessed as reduction in cell viability measured after 24 hrs by MTT assay to MIC for Proteus vulgaris ATCC 6380 assessed as bacterial growth inhibition by CLSI protocol based serial microdilution method; format: toxicity; details: human, read-out: Selectivity Index
Enterococcus faecalis [4] = experiment: Antibacterial activity against Enterococcus faecalis ATCC 51299 assessed as concentration required to inhibit visible growth by CLSI protocol based serial microdilution method; format: functional
Escherichia coli [5] = experiment: Antibacterial activity against Escherichia coli ATCC 25922 assessed as concentration required to inhibit visible growth by CLSI protocol based serial microdilution method; format: functional
[6] = Cytotoxicity against human MCF7 cells assessed as reduction in cell viability measured after 24 hrs by MTT assay; format: cell-based
How it was run: (§1)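 HEK293T or MCF-7 cells in IMDM with 10% FBS, seeded at 20,000 per well and grown overnight. Compounds at […] in fresh medium for 24 h at 37 °C, 5% CO₂. MTT then added for 4 h, precipitate dissolved overnight in SDS-HCl, absorbance read at 570 nm. Viability expressed relative to untreated cells, giving CC₅₀. Duplicate wells, at least two independent repeats.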

Staphylococcus aureus [7] = experiment: Antibacterial activity against […] Staphylococcus aureus ATCC 25923 assessed as bacterial growth inhibition by CLSI protocol based serial microdilution method; format: functional
Pseudomonas aeruginosa [8] = experiment: Antibacterial activity against Pseudomonas aeruginosa ATCC 9027 assessed as bacterial growth inhibition by CLSI protocol based serial microdilution method; format: functional
Salmonella typhimurium [9] = experiment: Antibacterial activity against Salmonella enterica ATCC 14028 assessed as bacterial growth inhibition by CLSI protocol based serial microdilution method; format: functional, Salmonella enterica subsp. enterica serovar Typhimurium
[10] = Selectivity index, ratio of CC50 for HEK293T cells assessed as reduction in cell viability measured after 24 hrs by MTT assay to MIC for Salmonella enterica ATCC 14028 assessed as bacterial growth inhibition by CLSI protocol based serial microdilution method; format: toxicity; details: human, read-out: Selectivity Index
Proteus vulgaris [11] = experiment: Antibacterial activity against Proteus vulgaris ATCC 6380 assessed as bacterial growth inhibition by CLSI protocol based serial microdilution method; format: functional
Citrobacter freundii [12] = experiment: Antibacterial activity against Citrobacter freundii ATCC 8090 assessed as bacterial growth inhibition by CLSI protocol based serial microdilution method; format: functional
[13] = Selectivity index, ratio of CC50 for HEK293T cells assessed as reduction in cell viability measured after 24 hrs by MTT assay to MIC for Staphylococcus aureus ATCC 25923 assessed as bacterial growth inhibition by CLSI protocol based serial microdilution method; format: toxicity; details: human, read-out: Selectivity Index
[14] = Selectivity index, ratio of CC50 for HEK293T cells assessed as reduction in cell viability measured after 24 hrs by MTT assay to MIC for Escherichia coli ATCC 25922 assessed as bacterial growth inhibition by CLSI protocol based serial microdilution method; format: toxicity; details: human, read-out: Selectivity Index
Salmonella typhimurium [15] = experiment: Antibacterial activity against Salmonella enterica ATCC 14028 assessed as concentration required to inhibit visible growth by CLSI protocol based serial microdilution method; format: functional, Salmonella enterica subsp. enterica serovar Typhimurium
Influenza A virus = experiment: Antiviral activity against Influenza A virus (A/Puerto Rico/8/34 (H1N1) infected in MDCK cells assessed as decrease in viral titer preincubated for 1 hr followed by viral infection and cultivated for 48 hrs followed by supernatant transferred to chicken erythrocyte for 1 hr followed by measuring ability to cause positive hemagglutination; format: functional, organism-based; details: A/Puerto Rico/8/1934(H1N1)
How it was run: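 MDCK monolayers in MEM were pre-incubated with compound for 1 h at 37 °C, then infected with 10-fold virus dilutions (10⁻¹–10⁻⁶) and held 48 h at 37 °C, 5% CO₂. Supernatant was mixed with an equal volume of 1% chicken erythrocytes, 60 min at room temperature. Titre was taken from the highest dilution giving full agglutination (log₁₀ EID₅₀). Triplicate per concentration.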

Staphylococcus aureus [16] = experiment: Antibacterial activity against […] Staphylococcus aureus ATCC 25923 assessed as concentration required to inhibit visible growth by CLSI protocol based serial microdilution method; format: functional
[17] = Selectivity index, ratio of CC50 for HEK293T cells assessed as reduction in cell viability measured after 24 hrs by MTT assay to MIC for Candida albicans CEMTC 34 assessed as bacterial growth inhibition by CLSI protocol based serial microdilution method; format: toxicity; details: human, read-out: Selectivity Index
How it was run: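 SI = CC₅₀ (HEK293T) / MIC. HEK293T cells were seeded at 20,000/well overnight, then exposed to 10–250 µg/mL in IMDM with 10% FBS for 24 h. MTT was added for 4 h, solubilised with SDS-HCl, and read at 570 nm; duplicates, ≥2 independent runs. MIC came from two-fold dilutions in Sabouraud dextrose broth at ~5 × 10⁵ CFU/mL, 37 °C with shaking, read at 595 nm, in duplicate.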

Enterococcus faecalis [18] = experiment: Antibacterial activity against Enterococcus faecalis ATCC 51299 assessed as bacterial growth inhibition by CLSI protocol based serial microdilution method; format: functional
[19] = Cytotoxicity against MDCK cells assessed as cell death incubated for 48 hrs by MTT assay; format: cell-based, Canis lupus familiaris; details: dog
Candida albicans [20] = experiment: Antifungal activity against Candida albicans CEMTC 34 assessed as fungal growth inhibition by CLSI protocol based serial microdilution method; format: functional
How it was run: (§2)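 Candida albicans grown in Sabouraud dextrose broth with two-fold serial compound dilutions from water stocks; final inoculum about 5 × 10⁵ CFU/mL. Incubated at 37 °C with orbital shaking (580 rpm). MIC is the lowest concentration preventing growth, by absorbance at 595 nm. MFC is the lowest concentration with no visible growth. Duplicates in two separate experiments.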

[21] = Selectivity index, ratio of CC50 for HEK293T cells assessed as reduction in cell viability measured after 24 hrs by MTT assay to MIC for Citrobacter freundii ATCC 8090 assessed as bacterial growth inhibition by CLSI protocol based serial microdilution method; format: toxicity; details: human, read-out: Selectivity Index
Candida albicans [22] = experiment: Antifungal activity against Candida albicans CEMTC 34 assessed as concentration required to inhibit visible growth by CLSI protocol based serial microdilution method; format: functional; how it was run: as §2
Citrobacter freundii [23] = experiment: Antibacterial activity against Citrobacter freundii ATCC 8090 assessed as concentration required to inhibit visible growth by CLSI protocol based serial microdilution method; format: functional
[24] = Selectivity index, ratio of CC50 for HEK293T cells assessed as reduction in cell viability measured after 24 hrs by MTT assay to MIC for Pseudomonas aeruginosa ATCC 9027 assessed as bacterial growth inhibition by CLSI protocol based serial microdilution method; format: toxicity; details: human, read-out: Selectivity Index
[25] = Selectivity index, ratio of CC50 for MDCK cells to EC50 for Influenza A virus (A/Puerto Rico/8/34 (H1N1)) infected in MDCK cells; format: toxicity, cell-based; details: dog, read-out: Ratio CC50/EC50
How it was run: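 Ratio of CC₅₀ to EC₅₀, both in MDCK cells, with cytotoxicity run in parallel with the antiviral assay. EC₅₀ is the concentration halving virus production (0.3 log₁₀ EID₅₀ titre drop). It was obtained after 1 h compound pre-incubation, infection, 48 h at 37 °C, and hemagglutination read-out with 1% chicken erythrocytes.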

Escherichia coli [26] = experiment: Antibacterial activity against Escherichia coli ATCC 25922 assessed as bacterial growth inhibition by CLSI protocol based serial microdilution method; format: functional
[27] = Selectivity index, ratio of CC50 for HEK293T cells assessed as reduction in cell viability measured after 24 hrs by MTT assay to MIC for Enterococcus faecalis ATCC 51299 assessed as bacterial growth inhibition by CLSI protocol based serial microdilution method; format: toxicity; details: human, read-out: Selectivity Index
[28] = Cytotoxicity against HEK293T cells assessed as reduction in cell viability measured after 24 hrs by MTT assay; format: cell-based, HEK-293T; details: human; how it was run: as §1

SMILES | MBC (Proteus vulgaris [1]) [mg/L] | MBC (Pseudomonas aeruginosa [2]) [mg/L] | selectivity ratio at 24 h [3] | MBC (Enterococcus faecalis [4]) [mg/L] | MBC (Escherichia coli [5]) [mg/L] | CC50 at 24 h [6] [mg/L] | MIC (Staphylococcus aureus [7]) [mg/L] | MIC (Pseudomonas aeruginosa [8]) [mg/L] | MIC (Salmonella typhimurium [9]) [mg/L] | selectivity ratio at 24 h [10] | MIC (Proteus vulgaris [11]) [mg/L] | MIC (Citrobacter freundii [12]) [mg/L] | selectivity ratio at 24 h [13] | selectivity ratio at 24 h [14] | MBC (Salmonella typhimurium [15]) [mg/L] | EC50 (Influenza A virus) [mg/L] | MBC (Staphylococcus aureus [16]) [mg/L] | selectivity ratio at 24 h [17] | MIC (Enterococcus faecalis [18]) [mg/L] | CC50 at 48 h [19] [mg/L] | further results
CCCCCCCCCCCC[N+]12CC[N+](CC#CC[N+]34CC[N+](CCCCCCCCCCCC)(CC3)CC4)(CC1)CC2 | > 100 | 12.5 | < 1 | 3.1 | 12.5 | 23 | 1.6 | 3.1 | 6.3 | 4 | 100 | 6.3 | 14 | 4 | 12.5 | > 3 | 3.1 | 2 | 1.6 | 4 | MIC (Candida albicans [20]): 12.5 mg/L; selectivity ratio at 24 h [21]: 4; MFC (Candida albicans [22]): 12.5 mg/L; MBC (Citrobacter freundii [23]): 12 mg/L; selectivity ratio at 24 h [24]: 7; selectivity ratio [25]: < 1; MIC (Escherichia coli [26]): 63 mg/L; selectivity ratio at 24 h [27]: 14; CC50 at 24 h [28]: 22 mg/L
CCCCCCCCCCCC[N+]12CC[N+](CCCC[N+]34CC[N+](CCCCCCCCCCCC)(CC3)CC4)(CC1)CC2 | > 100 | 3.1 | < 1 | 1.6 | 3.1 | 4 | 0.6 | 1.6 | 1.6 | 3 | 25 | 1.6 | 7 | 3 | 3.1 | > 3 | 1.2 | < 1 | 1.6 | 6.8 | MIC (Candida albicans [20]): 6.3 mg/L; selectivity ratio at 24 h [21]: 3; MFC (Candida albicans [22]): 6.3 mg/L; MBC (Citrobacter freundii [23]): 1.6 mg/L; selectivity ratio at 24 h [24]: 3; selectivity ratio [25]: < 2; MIC (Escherichia coli [26]): 1.6 mg/L; selectivity ratio at 24 h [27]: 3; CC50 at 24 h [28]: 4 mg/L
CCCCCCCCCCCC[N+]12CC[N+](Cc3ccc(C[N+]45CC[N+](CCCCCCCCCCCC)(CC4)CC5)cc3)(CC1)CC2 | 25 | 12.5 | 1 | 1.6 | 3.1 | 16 | 0.6 | 6.3 | 1.6 | 10 | 12.5 | 1.6 | 27 | 10 | 3.1 | 1 | 1.2 | 1 | 1.6 | 2.9 | MIC (Candida albicans [20]): 12.5 mg/L; selectivity ratio at 24 h [21]: 10; MFC (Candida albicans [22]): 12.5 mg/L; MBC (Citrobacter freundii [23]): 3.1 mg/L; selectivity ratio at 24 h [24]: 3; selectivity ratio [25]: 3; MIC (Escherichia coli [26]): 1.6 mg/L; selectivity ratio at 24 h [27]: 10; CC50 at 24 h [28]: 16 mg/L
